Values after ≈ are worked out from the molar mass of the structure shown. Square brackets hold non-standard residues; d marks the D form. Peptide text beside a SMILES is read from it. d2Nal = N[C@H](Cc1ccc2ccccc2c1)C(=O)O
Experiments:
Type in all cases: functional
[1] = species on record: Rattus norvegicus; assay: In vitro histamine releasing activity determined with peritoneal mast cells from male Sprague-Dawley rats.; conditions: Mast cell, read-out: ED50 (the source's name)
[2] = species on record: Rattus norvegicus; assay: Antiovulatory activity expressed as the percentage of rats blocked at 50 ug
How it was run: (§1)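 Female Sprague-Dawley rats dosed in a 40% propane-1,2-diol/0.9% saline vehicle in a standard antiovulatory assay. The read-out is ovulation block, reported as the percentage of n rats not ovulating at x μg of analogue.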

[3] = species on record: Rattus norvegicus; assay: Antiovulatory activity expressed as the percentage of rats blocked at 6 ug; how it was run: as §1
[4] = species on record: Rattus norvegicus; assay: Antiovulatory activity expressed as the percentage of rats blocked at 12 ug; how it was run: as §1
[5] = species on record: Rattus norvegicus; assay: Antiovulatory activity expressed as the percentage of rats blocked at 0.5 ug; how it was run: as §1

EC50 [1] [µg/mL] | Compound | Rats blocked [2] [%] | Rats blocked [3] [%] | Rats blocked [4] [%] | Rats blocked [5] [%]
1.5 (≈ 1.05 µM) | CC(=O)N[C@H](Cc1ccc2ccccc2c1)C(=O)N[C@H](Cc1ccccc1)C(=O)N[C@H](Cc1ccccc1)C(=O)N[C@@H](CO)C(=O)N[C@@H](Cc1ccc(O)cc1)C(=O)N[C@@H](CCCCN)CN(C(C)=O)[C@@H](Cc1ccccc1)C(=O)N[C@@H](CCCN=C(N)N)C(=O)N1CCC[C@H]1C(=O)N[C@H](C)C(=O)O | 33 | – | – | –
4 (≈ 2.74 µM) | CC(=O)N[C@H](Cc1ccc2ccccc2c1)C(=O)N[C@H](Cc1ccccc1)C(=O)N[C@H](Cc1ccccc1)C(=O)N[C@@H](CO)C(=O)N[C@@H](Cc1ccc(O)cc1)CN(C(C)=O)[C@H](CCCN=C(N)N)C(=O)N[C@@H](Cc1ccccc1)C(=O)N[C@@H](CCCN=C(N)N)C(=O)N1CCC[C@H]1C(=O)N[C@H](C)C(=O)O | 0 | – | – | –
0.45 (≈ 0.309 µM) | CC(=O)N[C@H](Cc1ccc2ccccc2c1)C(=O)N[C@H](Cc1ccccc1)C(=O)N[C@H](Cc1ccccc1)C(=O)N[C@@H](CO)CN(C(C)=O)[C@@H](Cc1ccc(O)cc1)C(=O)N[C@H](CCCN=C(N)N)C(=O)N[C@@H](Cc1ccccc1)C(=O)N[C@@H](CCCN=C(N)N)C(=O)N1CCC[C@H]1C(=O)N[C@H](C)C(=O)O | 0 | – | – | –
0.43 (≈ 0.304 µM) | CC(=O)N[C@H](Cc1ccc2ccccc2c1)C(=O)N[C@H](Cc1ccccc1)C(=O)N[C@H](CN[C@@H](CO)C(=O)N[C@@H](Cc1ccc(O)cc1)C(=O)N[C@H](CCCN=C(N)N)C(=O)N[C@@H](Cc1ccccc1)C(=O)N[C@@H](CCCN=C(N)N)C(=O)N1CCC[C@H]1C(=O)N[C@H](C)C(=O)O)Cc1ccccc1 | 0 | – | – | –
0.19 (≈ 0.134 µM) | CC(=O)N[C@H](Cc1ccc2ccccc2c1)C(=O)N[C@H](Cc1ccccc1)C(=O)N[C@H](Cc1ccccc1)C(=O)N[C@@H](CO)CN[C@@H](Cc1ccc(O)cc1)C(=O)N[C@H](CCCN=C(N)N)C(=O)N[C@@H](Cc1ccccc1)C(=O)N[C@@H](CCCN=C(N)N)C(=O)N1CCC[C@H]1C(=O)N[C@H](C)C(=O)O | – | – | 63 | –

Continued, compound first:

Compound | EC50 [1] [µg/mL] | Rats blocked [2] [%] | Rats blocked [3] [%] | Rats blocked [4] [%] | Rats blocked [5] [%]
CC(=O)N[C@H](Cc1ccc2ccccc2c1)C(=O)N[C@H](Cc1ccccc1)C(=O)N[C@H](Cc1ccccc1)C(=O)N[C@@H](CO)C(=O)N[C@@H](Cc1ccc(O)cc1)C(=O)N[C@H](CCCN=C(N)N)C(=O)N[C@H](CN[C@@H](CCCN=C(N)N)C(=O)N1CCC[C@H]1C(=O)N[C@H](C)C(=O)O)Cc1ccccc1 | 0.46 (≈ 0.325 µM) | 0 | – | – | –
CCN(CC)[C@H](Cc1ccc2ccccc2c1)C(=O)N[C@H](Cc1ccccc1)C(=O)N[C@H](Cc1ccccc1)C(=O)N[C@@H](CO)C(=O)N[C@@H](Cc1ccc(O)cc1)C(=O)N[C@H](CCCN=C(N)N)C(=O)N[C@@H](Cc1ccccc1)C(=O)N[C@@H](CCCN=C(N)N)C(=O)N1CCC[C@H]1C(=O)N[C@H](C)C(=O)O | 0.45 (≈ 0.312 µM) | – | 0 | – | –
CC(=O)N[C@H](Cc1ccc2ccccc2c1)C(=O)N[C@H](Cc1ccccc1)C(=O)N[C@H](Cc1ccccc1)C(=O)N[C@@H](CO)C(=O)N[C@@H](Cc1ccc(O)cc1)C(=O)N[C@H](CCCN=C(N)N)C(=O)N[C@@H](Cc1ccccc1)C(=O)N[C@@H](CCCN=C(N)N)C(=O)N1CCC[C@@H]1CN[C@H](C)C(=O)O | 0.21 (≈ 0.148 µM) | – | 44 | 92 | –
CC(=O)N[C@H](Cc1ccc2ccccc2c1)C(=O)N[C@H](Cc1ccccc1)C(=O)N[C@H](Cc1ccccc1)C(=O)N[C@@H](CO)C(=O)N[C@@H](Cc1ccc(O)cc1)C(=O)N[C@@H](CCCCN)CN[C@@H](Cc1ccccc1)C(=O)N[C@@H](CCCN=C(N)N)C(=O)N1CCC[C@H]1C(=O)N[C@H](C)C(=O)O | 1.9 (≈ 1.37 µM) | 60 | – | – | –
CC(=O)N[C@H](Cc1ccc2ccccc2c1)C(=O)N[C@H](Cc1ccccc1)C(=O)N[C@H](Cc1ccccc1)C(=O)N[C@@H](CO)C(=O)N[C@@H](Cc1ccc(O)cc1)C(=O)N[C@H](CCCN=C(N)N)C(=O)N[C@@H](Cc1ccccc1)C(=O)N[C@@H](CCCN=C(N)N)C(=O)N1CCC[C@@H]1CN(C(C)=O)[C@H](C)C(=O)O | 0.28 (≈ 0.192 µM) | 100 | – | 75 | –
CC(=O)N[C@H](CN[C@H](Cc1ccccc1)C(=O)N[C@H](Cc1ccccc1)C(=O)N[C@@H](CO)C(=O)N[C@@H](Cc1ccc(O)cc1)C(=O)N[C@H](CCCN=C(N)N)C(=O)N[C@@H](Cc1ccccc1)C(=O)N[C@@H](CCCN=C(N)N)C(=O)N1CCC[C@H]1C(=O)N[C@H](C)C(=O)O)Cc1ccc2ccccc2c1 | 1.5 (≈ 1.06 µM) | 0 | – | – | –
CC(=O)N[C@H](Cc1ccc2ccccc2c1)C(=O)N[C@H](CN[C@H](Cc1ccccc1)C(=O)N[C@@H](CO)C(=O)N[C@@H](Cc1ccc(O)cc1)C(=O)N[C@H](CCCN=C(N)N)C(=O)N[C@@H](Cc1ccccc1)C(=O)N[C@@H](CCCN=C(N)N)C(=O)N1CCC[C@H]1C(=O)N[C@H](C)C(=O)O)Cc1ccccc1 | 0.35 (≈ 0.247 µM) | 0 | – | – | –
CCN[C@H](Cc1ccc2ccccc2c1)C(=O)N[C@H](Cc1ccccc1)C(=O)N[C@H](Cc1ccccc1)C(=O)N[C@@H](CO)C(=O)N[C@@H](Cc1ccc(O)cc1)C(=O)N[C@H](CCCN=C(N)N)C(=O)N[C@@H](Cc1ccccc1)C(=O)N[C@@H](CCCN=C(N)N)C(=O)N1CCC[C@H]1C(=O)N[C@H](C)C(=O)O | 0.34 (≈ 0.24 µM) | – | 17 | – | –
CC(=O)N[C@H](Cc1ccc2ccccc2c1)C(=O)N[C@H](Cc1ccccc1)C(=O)N[C@H](Cc1ccccc1)C(=O)N[C@@H](CO)C(=O)N[C@H](CN[C@H](CCCN=C(N)N)C(=O)N[C@@H](Cc1ccccc1)C(=O)N[C@@H](CCCN=C(N)N)C(=O)N1CCC[C@H]1C(=O)N[C@H](C)C(=O)O)Cc1ccc(O)cc1 | 1.5 (≈ 1.06 µM) | – | – | 100 | –
CC(=O)N[C@H](Cc1ccc2ccccc2c1)C(=O)N[C@H](Cc1ccccc1)C(=O)N[C@H](Cc1ccccc1)C(=O)N[C@@H](CO)C(=O)N[C@@H](Cc1ccc(O)cc1)C(=O)N[C@H](CCCN=C(N)N)C(=O)N[C@@H](Cc1ccccc1)C(=O)N[C@@H](CCCN=C(N)N)C(=O)N1CCC[C@H]1C(=O)N[C@H](C)C(N)=O (Ac-[d2Nal][dF][dF]SY[dR]FRP[dA]-NH2) | 0.11 (≈ 0.077 µM) | – | – | – | 56

— ChEMBL document CHEMBL1124207, “Effect of the CH2NH and CH2NAc peptide bond isosteres on the antagonistic and histamine releasing activities of a luteinizing hormone-releasing hormone analogue” (1988)
